{
  "source": "ChEMBL document CHEMBL1127418",
  "about": "“Novel antiproliferative agents derived from lavendustin A” (J Med Chem, 1994)",
  "key": {"HaCaT": {"test_system": "HaCaT", "experiment": "Inhibitory activity of HaCaT keratinocyte cell line", "type": "functional, cell-based", "settings": "Homo sapiens", "procedure,_shortened": "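HaCaT keratinocytes kept in DMEM with 5% FCS, trypsinized and seeded at 4000 cells/0.2 mL/well. After 24 h, medium was replaced with fresh medium holding graded compound concentrations. Proliferation was read after 3–4 days by sulforhodamine B colorimetry. IC50 values are the average of at least two independent measurements.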"}, "[1]": {"molecular_target": "Epidermal growth factor receptor (Homo sapiens, UniProt P00533)", "sequence (P00533 whole entry)": "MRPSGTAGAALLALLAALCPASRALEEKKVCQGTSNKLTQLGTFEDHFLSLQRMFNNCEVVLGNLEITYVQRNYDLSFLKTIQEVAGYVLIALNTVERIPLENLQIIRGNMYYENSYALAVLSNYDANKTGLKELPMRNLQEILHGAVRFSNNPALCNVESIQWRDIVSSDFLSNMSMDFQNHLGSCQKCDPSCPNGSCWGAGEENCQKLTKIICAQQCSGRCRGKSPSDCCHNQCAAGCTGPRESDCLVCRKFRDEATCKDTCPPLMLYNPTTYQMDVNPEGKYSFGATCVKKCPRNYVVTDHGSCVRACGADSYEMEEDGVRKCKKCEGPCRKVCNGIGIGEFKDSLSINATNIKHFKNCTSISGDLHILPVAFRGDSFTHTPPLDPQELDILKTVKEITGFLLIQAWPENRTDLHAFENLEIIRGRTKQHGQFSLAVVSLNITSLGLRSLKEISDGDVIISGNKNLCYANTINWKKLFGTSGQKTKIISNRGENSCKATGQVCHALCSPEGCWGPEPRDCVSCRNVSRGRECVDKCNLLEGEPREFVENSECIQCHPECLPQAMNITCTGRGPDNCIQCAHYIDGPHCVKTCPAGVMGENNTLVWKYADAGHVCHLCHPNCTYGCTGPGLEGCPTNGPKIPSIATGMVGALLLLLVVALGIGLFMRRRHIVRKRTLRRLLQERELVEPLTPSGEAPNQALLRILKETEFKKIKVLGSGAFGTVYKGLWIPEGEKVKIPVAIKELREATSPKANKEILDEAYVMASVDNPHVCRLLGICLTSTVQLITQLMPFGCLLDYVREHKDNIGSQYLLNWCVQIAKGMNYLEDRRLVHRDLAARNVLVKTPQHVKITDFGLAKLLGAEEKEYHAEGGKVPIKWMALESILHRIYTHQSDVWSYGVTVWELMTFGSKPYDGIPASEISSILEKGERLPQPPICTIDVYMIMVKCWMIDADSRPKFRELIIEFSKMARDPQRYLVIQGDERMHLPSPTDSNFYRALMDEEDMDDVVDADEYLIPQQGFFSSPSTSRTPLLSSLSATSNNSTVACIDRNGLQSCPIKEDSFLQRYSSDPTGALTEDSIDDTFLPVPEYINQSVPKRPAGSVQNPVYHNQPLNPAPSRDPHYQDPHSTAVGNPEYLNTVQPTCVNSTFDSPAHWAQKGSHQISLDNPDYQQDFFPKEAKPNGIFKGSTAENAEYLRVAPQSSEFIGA", "experiment": "Inhibition of EGF-R Tyrosine kinase (TK)"}, "P388": {"test_system": "P388", "experiment": "Inhibition of P388 cell proliferation", "settings": "Mus musculus"}, "K562": {"test_system": "K562", "experiment": "Inhibition of K562 cell proliferation", "settings": "Homo sapiens"}, "MDA-MB-468": {"test_system": "MDA-MB-468", "experiment": "Inhibition of MDA-MB-468 cell proliferation", "type": "functional, cell-based", "settings": "Homo sapiens"}, "U-937": {"test_system": "U-937", "experiment": "Inhibition of U937 cell proliferation", "type": "functional, cell-based", "settings": "Homo sapiens"}, "MCF7": {"test_system": "MCF7", "experiment": "Inhibition of MCF-7 cell proliferation", "settings": "Homo sapiens"}, "LoVo": {"test_system": "LoVo", "experiment": "Inhibition of LOVO cell proliferation", "type": "functional, cell-based", "settings": "Homo sapiens"}, "HeLa": {"test_system": "HeLa", "experiment": "Inhibition of HeLa cell proliferation", "settings": "Homo sapiens"}, "MDA-MB-231": {"test_system": "MDA-MB-231", "experiment": "cells", "settings": "Homo sapiens"}, "A-431": {"test_system": "A-431", "experiment": "Inhibition of A431 cell proliferation", "settings": "Homo sapiens"}, "SCL-1": {"test_system": "SCL-1", "experiment": "Inhibition of SCL-1 cell proliferation", "settings": "Homo sapiens"}, "SK-BR-3": {"test_system": "SK-BR-3", "experiment": "Inhibition of SK-BR-3 cell proliferation", "type": "functional, cell-based", "settings": "Homo sapiens", "procedure,_shortened": "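Tumour cells grown at 37 °C without antibiotics. Harvested at exponential growth (suspension lines) or 60–90% confluence (adherent lines, trypsinized), then seeded at 1000–5000 cells/well. Cultured 3–4 days with graded compound concentrations. Proliferation read by sulforhodamine B for adherent cells or MTT for suspension cells. IC50 derived from the concentration series.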"}, "L1210 [2]": {"test_system": "L1210", "experiment": "(§1) Inhibition of L1210 cell proliferation", "settings": "Mus musculus"}, "KB": {"test_system": "KB", "experiment": "Inhibition of KB cell proliferation", "settings": "Homo sapiens"}, "B16": {"test_system": "B16", "experiment": "Inhibition of B16F1 cell proliferation", "settings": "Mus musculus"}, "L1210 [3]": {"test_system": "L1210", "experiment": "as §1", "type": "functional, cell-based", "settings": "Mus musculus"}},
  "data": [
    {"compound": "O=C(O)c1cc(CCc2cc(O)ccc2O)ccc1O", "values": [
      {"measurement": "IC50", "setting": "HaCaT", "result": "> 100000", "unit": "nM"},
      {"measurement": "IC50", "setting": "[1]", "result": 3300, "unit": "nM"}
    ]},
    {"compound": "COC(=O)c1cc(CCc2cc(OC)ccc2OC)ccc1O", "values": [
      {"measurement": "IC50", "setting": "P388", "result": 338, "unit": "nM"},
      {"measurement": "IC50", "setting": "K562", "result": 218, "unit": "nM"},
      {"measurement": "IC50", "setting": "MDA-MB-468", "result": 46.5, "unit": "nM"},
      {"measurement": "IC50", "setting": "HaCaT", "result": 40, "unit": "nM"},
      {"measurement": "IC50", "setting": "U-937", "result": 320, "unit": "nM"},
      {"measurement": "IC50", "setting": "MCF7", "result": 19, "unit": "nM"},
      {"measurement": "IC50", "setting": "LoVo", "result": 185, "unit": "nM"},
      {"measurement": "IC50", "setting": "HeLa", "result": 470, "unit": "nM"},
      {"measurement": "IC50", "setting": "MDA-MB-231", "result": 428, "unit": "nM"},
      {"measurement": "IC50", "setting": "A-431", "result": 213, "unit": "nM"},
      {"measurement": "IC50", "setting": "SCL-1", "result": 383, "unit": "nM"},
      {"measurement": "IC50", "setting": "SK-BR-3", "result": 31, "unit": "nM"},
      {"measurement": "IC50", "setting": "L1210 [2]", "result": 415, "unit": "nM"},
      {"measurement": "IC50", "setting": "KB", "result": 192, "unit": "nM"},
      {"measurement": "IC50", "setting": "B16", "result": 269, "unit": "nM"},
      {"measurement": "IC50", "setting": "[1]", "result": "> 100000", "unit": "nM"}
    ]},
    {"compound": "COC(=O)c1cc(/C=C/c2cc(OC)ccc2OC)ccc1O", "values": [
      {"measurement": "IC50", "setting": "HaCaT", "result": 5600, "unit": "nM"}
    ]},
    {"compound": "COc1ccc(OC)c(CCc2ccc(O)c(C(=O)O)c2)c1", "values": [
      {"measurement": "IC50", "setting": "HaCaT", "result": 4800, "unit": "nM"}
    ]},
    {"compound": "COC(=O)c1cc(NCc2cc(O)ccc2O)ccc1O", "values": [
      {"measurement": "IC50", "setting": "HaCaT", "result": 29000, "unit": "nM"},
      {"measurement": "IC50", "setting": "[1]", "result": 24400, "unit": "nM"}
    ]},
    {"compound": "COC(=O)c1cc(CCc2cc(O)ccc2O)ccc1O", "values": [
      {"measurement": "IC50", "setting": "HaCaT", "result": 18000, "unit": "nM"}
    ]},
    {"compound": "COC(=O)c1cc(COc2cc(OC)ccc2OC)ccc1O", "values": [
      {"measurement": "IC50", "setting": "HaCaT", "result": 14000, "unit": "nM"}
    ]},
    {"compound": "COC(=O)c1cc(/C=C\\c2cc(OC)ccc2OC)ccc1O", "values": [
      {"measurement": "IC50", "setting": "HaCaT", "result": 3900, "unit": "nM"}
    ]},
    {"compound": "COC(=O)c1cc(NCc2cc(OC)ccc2OC)ccc1O", "values": [
      {"measurement": "IC50", "setting": "HaCaT", "result": 1500, "unit": "nM"}
    ]},
    {"compound": "COc1ccc(OC)c(CNc2ccc(O)c(C(=O)O)c2)c1", "values": [
      {"measurement": "IC50", "setting": "HaCaT", "result": 92000, "unit": "nM"},
      {"measurement": "IC50", "setting": "[1]", "result": "> 100000", "unit": "nM"}
    ]},
    {"compound": "COC(=O)c1cc(CNc2cc(OC)ccc2OC)ccc1O", "values": [
      {"measurement": "IC50", "setting": "HaCaT", "result": 72000, "unit": "nM"}
    ]},
    {"compound": "COc1cc2c(c(OC)c1OC)-c1ccc(OC)c(=O)cc1[C@@H](NC(C)=O)CC2", "note": "[COLCHICINE]", "values": [
      {"measurement": "IC50", "setting": "P388", "result": 9.5, "unit": "nM"},
      {"measurement": "IC50", "setting": "K562", "result": 14.1, "unit": "nM"},
      {"measurement": "IC50", "setting": "MDA-MB-468", "result": 6.9, "unit": "nM"},
      {"measurement": "IC50", "setting": "U-937", "result": 5.2, "unit": "nM"},
      {"measurement": "IC50", "setting": "MCF7", "result": 15.3, "unit": "nM"},
      {"measurement": "IC50", "setting": "LoVo", "result": 6, "unit": "nM"},
      {"measurement": "IC50", "setting": "HeLa", "result": 18, "unit": "nM"},
      {"measurement": "IC50", "setting": "L1210 [3]", "result": 14.7, "unit": "nM"},
      {"measurement": "IC50", "setting": "MDA-MB-231", "result": 20.5, "unit": "nM"},
      {"measurement": "IC50", "setting": "A-431", "result": 14, "unit": "nM"},
      {"measurement": "IC50", "setting": "SK-BR-3", "result": 5, "unit": "nM"},
      {"measurement": "IC50", "setting": "KB", "result": 5.6, "unit": "nM"}
    ]},
    {"compound": "O=C(O)c1cc(N(Cc2ccccc2O)Cc2cc(O)ccc2O)ccc1O", "note": "[LAVENDUSTIN A]", "values": [
      {"measurement": "IC50", "setting": "HaCaT", "result": "> 100000", "unit": "nM"},
      {"measurement": "IC50", "setting": "[1]", "result": 4100, "unit": "nM"}
    ]},
    {"compound": "O=C(O)c1cc(NCc2cc(O)ccc2O)ccc1O", "note": "[LAVENDUSTIN C]", "values": [
      {"measurement": "IC50", "setting": "HaCaT", "result": "≥ 100000", "unit": "nM"}
    ]}
  ]
}
